Measured values reported in ChEMBL document CHEMBL3769316, “Discovery of novel heteroarylmethylcarbamodithioates as potent anticancer agents: Synthesis, structure-activity relationship analysis and biological evaluation” (Eur J Med Chem, 2016).
The source made the active and inactive calls. The rule behind the calls is not given here.

What was measured:
Bel-7402 [1] = assay: Induction of apoptosis in human Bel7402 cells assessed as increase in early apoptotic cells after 48 hrs by annexin V-FITC/propidium iodide staining-based flow cytometry; type: functional, cell-based
In short: (§1)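 After 48 h exposure to graded concentrations, both floating and adherent cells were collected into binding buffer. They were stained with Annexin V-FITC plus PI for 15 min in the dark and analysed immediately by flow cytometry. Annexin V+/PI− cells were counted as early apoptotic and Annexin V+/PI+ cells as late apoptotic.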

[2] = Cytotoxicity against human LO2 cells after 72 hrs by alamar blue assay; type: cell-based; conditions: L02, 72 h
In short: (§2)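 Cells seeded and cultured overnight, then exposed to compound at varying concentrations for 72 h. Cells were then incubated 2-4 h in medium containing 10% Alamar blue, and fluorescence was read at ex 530/em 590 nm. Dose-response curves used at least five concentrations, and IC50 (50% growth inhibition) was taken from these curves. Culture was at 37 °C.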

[3] = Cytotoxicity against human HCT8 cells after 72 hrs by alamar blue assay; type: functional, cell-based; conditions: HCT-8, 72 h; in short: as §2
PC-3 [4] = assay: Induction of mitotic arrest in human PC3 cells assessed as increase in MPM-2 level at 0.5 to 4 uM after 24 hrs by Western blot method; type: functional, cell-based
In short: (§3)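 PC-3 cells were treated 24 h with compound (0.5-4 µM) or taxol (40 nM) as positive control, then lysed in RIPA with PMSF and protease inhibitors. Lysates were run on SDS-PAGE and transferred to PVDF, which was blocked with 5% milk for 1 h. Membranes were probed overnight at 4 °C for MPM-2 (1:1000), phospho-H3 (1:600) or β-actin (1:1000), followed by HRP secondary and chemiluminescence.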

[5] = Cytotoxicity against human Bel7402 cells after 72 hrs by alamar blue assay; type: functional, cell-based; conditions: Bel-7402, 72 h; in short: as §2
PC-3 [6] = assay: Induction of cell cycle arrest in human PC3 cells assessed as accumulation at S phase at 2 uM after 24 hrs by propidium iodide staining-based flow cytometry (reference value: 37.86%); type: functional
NCI-H1299 = assay: Cytotoxicity against human NCI-H1299 cells after 72 hrs by alamar blue assay; type: functional, cell-based; conditions: NCI-H1299, 72 h; in short: as §2
[7] = Cytotoxicity against human COLO205 cells after 72 hrs by alamar blue assay; type: functional, cell-based; conditions: COLO 205, 72 h; in short: as §2
SK-BR-3 = assay: Cytotoxicity against human SK-BR-3 cells after 72 hrs by alamar blue assay; type: functional, cell-based; conditions: SK-BR-3, 72 h; in short: as §2
NCI-H522 = assay: Cytotoxicity against human NCI-H522 cells after 72 hrs by alamar blue assay; type: functional, cell-based; conditions: NCI-H522, 72 h; in short: as §2
PC-3 [8] = assay: Induction of apoptosis in human PC3 cells assessed as increase in early apoptotic cells after 48 hrs by annexin V-FITC/propidium iodide staining-based flow cytometry; type: functional, cell-based; in short: as §1
PC-3 [9] = assay: Induction of mitotic arrest in human PC3 cells assessed as increase in multipolar spindle formation at 2 uM after 6 hrs using DAPI staining by immunofluorescence-based laser scanning confocal microscopy; type: functional, cell-based
In short: (§4)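 PC-3 cells on confocal dishes were exposed 6 h to compound (2 µM) or taxol (40 nM), then fixed in 4% paraformaldehyde overnight at 4 °C and blocked. They were stained overnight at 4 °C with anti-β-tubulin and anti-γ-tubulin (1:100 each), then 1 h with Alexa Fluor 488/647 secondaries, and co-stained for DNA. Spindles and centrosomes were imaged by confocal microscopy.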

[10] = Cytotoxicity against human PC3 cells after 72 hrs by alamar blue assay; type: functional, cell-based; conditions: PC-3, 72 h
In short: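 PC-3 cells were grown at 37 °C, 5% CO₂ in F-12K with 10% FBS, penicillin and streptomycin. They were seeded overnight and treated with at least five concentrations for 72 h. Alamar blue (10% in medium) was added for 2-4 h, and fluorescence was read at 530/590 nm. IC50 was taken from the dose-response curves.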

PC-3 [11] = assay: Induction of mitotic arrest in human PC3 cells assessed as increase in histone H3 phosphorylation at Ser10 at 0.5 to 4 uM after 24 hrs by Western blot method; type: functional, cell-based; in short: as §3
[12] = Cytotoxicity against human DU145 cells after 72 hrs by alamar blue assay; type: functional, cell-based; conditions: DU-145, 72 h; in short: as §2
Bel-7402 [13] = assay: Induction of apoptosis in human Bel7402 cells assessed as chromatin condensation at 1 to 4 uM after 48 hrs by Hoechst 33342 staining-based fluorescence microscopy; type: functional, cell-based
In short: (§5)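 Cells were treated with graded concentrations for 48 h, washed with PBS and fixed in 4% paraformaldehyde for 15 min. They were then stained with Hoechst 33342 (10 µg/ml in PBS) for 10 min at room temperature. Nuclear morphology and chromatin condensation were imaged by fluorescence microscopy under UV illumination.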

PC-3 [14] = assay: Induction of cell cycle arrest in human PC3 cells assessed as accumulation at G0/G1 phase at 2 uM after 24 hrs by propidium iodide staining-based flow cytometry (reference value: 42.23%); type: functional
Bel-7402 [15] = assay: Induction of cell cycle arrest in human Bel7402 cells assessed as accumulation at G2/M phase at 2 uM after 24 hrs by propidium iodide staining-based flow cytometry (reference value: 16%); type: functional
PC-3 [16] = assay: Induction of apoptosis in human PC3 cells assessed as chromatin condensation at 0.5 to 2 uM after 48 hrs by Hoechst 33342 staining-based fluorescence microscopy; type: functional, cell-based; in short: as §5
PC-3 [17] = assay: Induction of mitotic arrest in human PC3 cells assessed as increase in supernumerary centrosome formation at 2 uM after 6 hrs using DAPI staining by immunofluorescence-based laser scanning confocal microscopy; type: functional, cell-based; in short: as §4
[18] = Cytotoxicity against human SW620 cells after 72 hrs by alamar blue assay; type: functional, cell-based; conditions: SW-620, 72 h
In short: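 SW620 cells were kept at 37 °C in 100% air in Leibovitz's L-15 with 10% FBS, penicillin and streptomycin. After overnight seeding, cells were given at least five concentrations for 72 h. Cells were then incubated 2-4 h with 10% Alamar blue, and fluorescence was read at ex 530/em 590 nm. IC50 was interpolated from the dose-response curves.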

PC-3 [19] = assay: Induction of apoptosis in human PC3 cells assessed as increase in late apoptotic cells after 48 hrs by annexin V-FITC/propidium iodide staining-based flow cytometry; type: functional, cell-based; in short: as §1
[20] = Cytotoxicity against human HCT116 cells after 72 hrs by alamar blue assay; type: functional, cell-based; conditions: HCT-116, 72 h; in short: as §2
Bel-7402 [21] = assay: Induction of cell cycle arrest in human Bel7402 cells assessed as accumulation at S phase at 2 uM after 24 hrs by propidium iodide staining-based flow cytometry (reference value: 47.24%); type: functional
MDA-MB-468 = assay: Cytotoxicity against human MDA-MB-468 cells after 72 hrs by alamar blue assay; type: functional, cell-based; conditions: MDA-MB-468, 72 h; in short: as §2
Bel-7402 [22] = assay: Induction of cell cycle arrest in human Bel7402 cells assessed as accumulation at G0/G1 phase at 2 uM after 24 hrs by propidium iodide staining-based flow cytometry (reference value: 36.76%); type: functional
PC-3 [23] = assay: Induction of cell cycle arrest in human PC3 cells assessed as accumulation at G2/M phase at 2 uM after 24 hrs by propidium iodide staining-based flow cytometry (reference value: 19.9%); type: functional
NCI-H460 = assay: Cytotoxicity against human NCI-H460 cells after 72 hrs by alamar blue assay; type: functional, cell-based; conditions: NCI-H460, 72 h; in short: as §2
[24] = Cytotoxicity against HEK293T cells after 72 hrs by alamar blue assay; type: cell-based; conditions: Homo sapiens, HEK-293T
Bel-7402 [25] = assay: Induction of apoptosis in human Bel7402 cells assessed as increase in late apoptotic cells after 48 hrs by annexin V-FITC/propidium iodide staining-based flow cytometry; type: functional, cell-based; in short: as §1

S=C(NCc1cccnc1)SCCc1nnc(-c2ccccc2)o1
Activity (Bel-7402 [1]): Dose-dependent effect | IC50 [2]: 9.67 µM | IC50 [3]: 5.98 µM | Activity (PC-3 [4]): Active | IC50 [5]: 1.23 µM | Activity (PC-3 [6]): 26.46% | IC50 (NCI-H1299): 1.89 µM | IC50 [7]: 7.92 µM | IC50 (SK-BR-3): 0.58 µM | IC50 (NCI-H522): 2.16 µM | Activity (PC-3 [8]): Dose-dependent effect | Activity (PC-3 [9]): Active | IC50 [10]: 0.39 µM | Activity (PC-3 [11]): Active | IC50 [12]: 3.34 µM | Activity (Bel-7402 [13]): Active | Activity (PC-3 [14]): 22.41% | Activity (Bel-7402 [15]): 46.27% | Activity (PC-3 [16]): Active | Activity (PC-3 [17]): Active | IC50 [18]: 3.8 µM | Activity (PC-3 [19]): Dose-dependent effect | IC50 [20]: 8.21 µM | Activity (Bel-7402 [21]): 29.9% | IC50 (MDA-MB-468): 2.77 µM | Activity (Bel-7402 [22]): 21.42% | Activity (PC-3 [23]): 51.1% | IC50 (NCI-H460): 6.07 µM | IC50 [24]: 14.6 µM | Activity (Bel-7402 [25]): Dose-dependent effect
